The values that follow come from publication PMC9587871 (Asian Pacific Journal of Cancer Prevention : APJCP, 2022).

Values joined by “and” are separate entries in the source; they are usually repeats but may differ in a detail not shown here. Equal values may be shown once. Read-outs that look alike come from different tables or passages of the source.

The subject of series [1] is LPS-induced NO production in RAW 264.7 macrophages (Nitric oxide synthase). Put plainly: Griess assay of LPS-induced NO production in RAW 264.7 macrophages. It is filed as cell-based. As to conditions: read-out: NOS- IC50 value, LPS-prompted RAW264.7 macrophages, 24h incubations, n=4. Summed up:
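LPS-stimulated RAW264.7 macrophages exposed to the test compound; NO read by Griess assay. IC50 calculated within the tested dose range. Indomethacin used as reference. Data are mean ± SD of 4 independent replicates.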

The nature of series [2]: DPPH radical scavenging assay. As to conditions: 30 minutes incubations; n=4.
The test system of series [3] is breast MCF7 cancer cell line. Put plainly: SRB antiproliferative assay, MCF7. It is filed as cell-based.
The test system of series [4] is Leukaemia K562 cancer cell line. Put plainly: SRB antiproliferative assay, K562. It is filed as cell-based.
Series [5] relates to colorectal HT29 cancer cell line. Kind of series: SRB antiproliferative assay, HT29. It is filed as cell-based.

As to `COc1ccc2c(c1)c(CC(=O)O)c(C)n2C(=O)c1ccc(Cl)cc1` [Indomethacin], the IC50 in series [1] (Mus musculus, RAW264.7, 24 h) was 120 µM and 42.8 µg/mL; in series [1] it was 119 ± 3.02 µM.
On to `O=C1O[C@H]([C@@H](O)CO)C(O)=C1O` [Ascorbic acid], for which, in series [2], the “DPPH radical scavenging IC50 value” is recorded as “(21.83±1.10) μg/mL”.
Regarding `N.N.[Cl][Pt][Cl]` [Cisplatin], the IC50 in series [3] (read-out: Cytotoxicity (as of %Control) IC50 value, MCF7, 72 h incubations, n=4) worked out at 28.1 ± 4.4 µM; in series [3] (read-out: Cytotoxicity (as of %Control) IC50 value, MCF7, 72 h incubations, n=4, listed as cisplatin), 28 µM; in series [4] (read-out: Cytotoxicity (as of %Control) IC50 value, K562, 72 h incubations, n=4, NI is lack of cytotoxicity within the tested 0.1-200 μg/mL range) it was 180 ± 21 µM; in series [4] (read-out: Cytotoxicity (as of %Control) IC50 value, K562, 72 h incubations, n=4, NI is lack of cytotoxicity within the tested 0.1-200 μg/mL range, listed as cisplatin) it was 180 µM; in series [5] (read-out: Cytotoxicity (as of %Control) IC50 value, HT29, 72 h incubations, n=4), 45.1 ± 7.9 µM; in series [5] (read-out: Cytotoxicity (as of %Control) IC50 value, HT29, 72 h incubations, n=4, listed as cisplatin), 45 µM.
